{"data": "Results collected from several papers", "target": "Serine/threonine-protein kinase PLK2 (PLK2, Homo sapiens, UniProt Q9NYY3)", "note": "Each line is one published result; the experiments were not run side by side."}
{"Compound": "O=C(c1ccc(Nc2ncc(Cl)c(-c3ccc(Cl)s3)n2)cc1)N1CCC(N2CCCC2)CC1", "effect on": "binding", "method": "competition with immobilised ligand", "tested at": "1 µM", "remaining binding": "47%"}
{"Compound": "Cc1nc(C2CCN(C(=O)c3ccc(OC(F)(F)F)cc3N)CC2)c2ncc(N3CCN(C)CC3)cc2n1", "effect on": "cell-free assay", "method": "competition with immobilised ligand", "tested at": "1 µM", "remaining binding": "74%"}
{"Compound": "COc1cnc(Nc2cccc(S(N)(=O)=O)c2)nc1N1CCN(c2ccccc2)C(=O)C1", "effect on": "binding", "method": "competition with immobilised ligand", "tested at": "1 µM", "remaining binding": "80%"}
{"Compound": "C[C@@H]1CN(c2cc(-c3nn(C)c4ccc(OC5(C)CC5)cc34)ncn2)C[C@H](C)O1", "effect on": "cell-free assay", "method": "competition with immobilised ligand", "tested at": "1 µM", "remaining binding": "68%"}
{"Compound": "CN(CCCC(F)(F)F)c1nccc(-c2cnn3ncccc23)n1", "effect on": "binding", "tested at": "1 µM", "remaining binding": "99%"}
{"Compound": "FC(F)(F)Oc1cccc(-c2cnc3ccc(-c4ccncc4)nn23)c1", "effect on": "cell-free assay", "method": "competition with immobilised ligand", "tested at": "5 µM", "remaining binding": "77%"}
{"Compound": "N[C@H]1CCN(c2nccc(-c3cnn4ncccc34)n2)C1", "effect on": "binding", "tested at": "1 µM", "remaining binding": "71%"}
{"Compound": "Cc1c(NC(=O)c2cc(C(N)=O)nc3cc(F)ccc23)c(C(F)(F)F)nn1Cc1ccc(C(C)(C)C)cc1", "effect on": "cell-free assay", "method": "competition with immobilised ligand", "tested at": "1 µM", "remaining binding": "100%"}
{"Compound": "O=C(Nc1c[nH]nc1C(=O)NC1CCNCC1)c1cc(F)cc(F)c1", "effect on": "binding", "method": "competition with immobilised ligand", "tested at": "1 µM", "remaining binding": "92%"}
{"Compound": "CN(c1nccc(-c2cnn3ncccc23)n1)C1CC1", "effect on": "binding", "tested at": "1 µM", "remaining binding": "88%"}
{"Compound": "O=C(c1ccc(Nc2ncc(Cl)c(-c3cc4ccccc4s3)n2)cc1)N1CCC(N2CCCC2)CC1", "effect on": "binding", "method": "competition with immobilised ligand", "tested at": "1 µM", "remaining binding": "68%"}
{"Compound": "CN(C)c1nccc(-c2cnn3ncccc23)n1", "effect on": "binding", "tested at": "1 µM", "remaining binding": "100%"}
{"Compound": "c1cncc(-c2cccc(Nc3nccc(NC4CCCCC4)n3)c2)c1", "effect on": "binding", "method": "competition with immobilised ligand", "tested at": "10 µM", "remaining binding": "100%"}
{"Compound": "O=C(NCCCN1CCOCC1)c1ccc(Nc2ncc(Cl)c(-c3ccc(Cl)s3)n2)cc1", "effect on": "binding", "method": "competition with immobilised ligand", "tested at": "1 µM", "remaining binding": "5.9%"}
{"Compound": "FC(F)(F)c1ccc2c(c1)nc(-c1cccnc1)n2C1CC1", "effect on": "cell-free assay", "method": "competition with immobilised ligand", "tested at": "1 µM", "remaining binding": "94%"}
{"Compound": "COc1ncc2cc3ccccc3nc2c1C#N", "effect on": "cell-free assay", "method": "competition with immobilised ligand", "tested at": "5 µM", "remaining binding": "45%"}
{"Compound": "C[C@@H]1CCN(c2nccc(-c3cnn4ncccc34)n2)C1", "effect on": "binding", "tested at": "1 µM", "remaining binding": "88%"}
{"Compound": "NS(=O)(=O)c1cc(NC(=O)C2(c3ccccc3Cl)CC2)ccc1Oc1cccc(Cl)c1", "effect on": "cell-free assay", "method": "competition with immobilised ligand", "tested at": "1 µM", "remaining binding": "84%"}
{"Compound": "c1cnn2ncc(-c3ccnc(N4CCC45COC5)n3)c2c1", "effect on": "binding", "tested at": "1 µM", "remaining binding": "87%"}
{"Compound": "CCC(=O)N[C@H]1CC[C@@H](C(=O)N(C)c2ccc(-c3nc4ccccc4o3)cc2)C1", "effect on": "cell-free assay", "method": "competition with immobilised ligand", "tested at": "1 µM", "remaining binding": "96%"}
